# In ChEMBL document CHEMBL1125823, “2-Phenylindole-linked [2-(aminoalkyl)pyridine]dichloroplatinum(II): complexes with a selective action on estrogen receptor positive mammary tumors” (1991):
# Legend:
# [1] = target: T1, Estrogen receptor (Mus musculus) (UniProt O08537+P19785); test: Anti-uterotrophic effect in mice as relative uterine weight(mg) at 150 ug; assay type: functional
# In short: (§1)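 Immature mice received the compound sc per animal on three consecutive days, alone or with 0.4 µg estrone per animal per day. Uteri were taken 24 h after the last injection, Bouin-fixed, dried at 100 °C for 24 h and weighed. Relative uterus weight = dry weight (mg)/body weight (g) × 100; mean of 6-10 animals ± SD; Mann-Whitney U test.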
# MCF7 [2] = test: Effect on [3H]thymidine incorporation into estrogen receptor positive MCF-7 human breast cancer cells at 5x10E-6M; assay type: functional
# In short: (§2)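 MCF-7 cells in improved MEM with glutamine, gentamycin and 5% newborn calf serum, switched to charcoal-treated serum two weeks ahead; phenol red present; 37 °C, 5% CO2. About 2×10^4 cells plated per well; compound in 0.1% DMF added 2 days later, renewed on day 4; labelled 3 days later with 1 μCi [3H]thymidine per well for 2 h; cpm/dish, mean of six dishes ± SD.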
# MCF7 [3] = test: Effect on [3H]thymidine incorporation into estrogen receptor positive MCF-7 human breast cancer cells at 1x10E-6M (control = 42.6+/-2.8); assay type: functional
# In short: (§3)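 MCF-7 cells were grown in MEM with charcoal-treated 5% newborn calf serum and phenol red, then treated with compounds in 0.1% DMF (renewed on day 4) alongside DMF controls. They were labeled 3 days later with 1 µCi [³H]thymidine per well for 2 h, and incorporated radioactivity per dish was measured; mean of six dishes ± SD; % T/C.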
# MCF7 [4] = test: Effect on Estrogen receptor positive MCF-7 human breast cancer cell proliferation at 5x10E-7M (control = 63.8+/-9.0); assay type: functional
# In short: (§4)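 MCF-7 cells were kept in MEM with 5% charcoal-treated newborn calf serum and phenol red for 2 weeks, then about 2×10^4 cells were plated per well. Compounds in 0.1% DMF were added 2 days later and renewed on day 4; DMF alone served as control. Coulter cell counts were taken on day 5; mean of six dishes ± SD; % T/C.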
# MCF7 [5] = test: Effect on [3H]thymidine incorporation into estrogen receptor positive MCF-7 human breast cancer cells at 5x10E-6M (control = 42.6+/-2.8); assay type: functional; in short: as §2
# [6] = target: T1, Estrogen receptor (Mus musculus); test: Uterotrophic effect in mice as relative uterine weight(mg) at 150 ug (control = 12.3+/-3.7); assay type: functional, tissue-based
# In short: (§5)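 Immature mice dosed sc per animal on three consecutive days; vehicle controls. Killed and weighed 24 h after last injection; uteri fixed in Bouin solution 2 h, washed with alcoholic LiCl, dried at 100 °C for 24 h. Relative uterus weight = uterine dry weight (mg)/body weight (g) × 100; mean of 6-10 animals ± SD.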
# MCF7 [7] = test: Effect on [3H]thymidine incorporation into estrogen receptor positive MCF-7 human breast cancer cells at 1x10E-6M; assay type: functional; in short: as §3
# MCF7 [8] = test: Effect on Estrogen receptor positive MCF-7 human breast cancer cell proliferation at 1x10E-6M (control = 63.8+/-9.0); assay type: functional; in short: as §4
# [9] = target: T1, Estrogen receptor (Mus musculus); test: Percent inhibition of estrone stimulated uterotrophic effect in mice at 150 ug; assay type: functional
# In short: (§6)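 Immature mice given test compound per animal sc on three consecutive days together with 0.4 μg estrone/animal/day. Killed 24 h after last injection; uteri fixed in Bouin, dried 100 °C 24 h and weighed. Inhibition = 100 − [(W_S,T − W_V)/(W_S − W_V) × 100] using relative uterus weights; 6-10 animals; Wilcoxon-Mann-Whitney U test.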
# [10] = target: T1, Estrogen receptor (Mus musculus); test: Uterotrophic effect in mice as relative uterine weight(mg) at 15 ug (control = 12.3+/-3.7); assay type: functional, tissue-based; in short: as §5
# MCF7 [11] = test: Effect on [3H]-thymidine incorporation into estrogen receptor positive MCF-7 human breast cancer cells at 5x10E-7M (control = 42.6+/-2.8); assay type: functional; in short: as §3
# [12] = target: T1, Estrogen receptor (Mus musculus); test: Anti-uterotrophic effect in mice as relative uterine weight(mg) at 15 ug; assay type: functional; in short: as §1
# MCF7 [13] = test: Effect on [3H]thymidine incorporation into estrogen receptor positive MCF-7 human breast cancer cells at 5x10E-7M
# [14] = target: T1, Estrogen receptor (Mus musculus); test: Percent inhibition of estrone stimulated uterotrophic effect in mice at 15 ug; assay type: functional; in short: as §6
# MCF7 [15] = test: Effect on Estrogen receptor positive MCF-7 human breast cancer cell proliferation at 5x10E-6M; assay type: functional; in short: as §4
# MCF7 [16] = test: Effect on Estrogen receptor positive MCF-7 human breast cancer cell proliferation at 5x10E-6M (control = 63.8+/-9.0); assay type: functional; in short: as §4
# MCF7 [17] = test: Effect on Estrogen receptor positive MCF-7 human breast cancer cell proliferation at 1x10E-6M; assay type: functional; in short: as §4
# MCF7 [18] = test: Effect on Estrogen receptor positive MCF-7 human breast cancer cell proliferation at 5x10E-7M; assay type: functional; in short: as §4
# Mus musculus [19] = species on record: Mus musculus; test: Anti-tumor activity in hormone-dependent transplant MXT mammary tumor bearing mice at 12.4 mg (control=534+/-652); assay type: functional
# [20] = target: T1, Estrogen receptor (Mus musculus); test: Uterotrophic effect in mice as relative uterine weight(mg) at 15 ug (control = 12.4+/-3.7); assay type: functional, tissue-based; in short: as §5
# Mus musculus [21] = species on record: Mus musculus; test: Relative tumor weight in treated compared to control mice bearing hormone-dependent transplanted MXT mammary tumors at 12.4 mg; assay type: functional
# MCF7 [22] = test: Effect on [3H]thymidine incorporation into estrogen receptor positive MCF-7 human breast cancer cells at 5x10E-6M (control = 7.7+/-0.8); assay type: functional; in short: as §2
# MCF7 [23] = test: Effect on Estrogen receptor positive MCF-7 human breast cancer cell proliferation at 1x10E-6M (control = 22.3+/-3.3); assay type: functional; in short: as §4
# MCF7 [24] = test: Effect on [3H]thymidine incorporation into estrogen receptor positive MCF-7 human breast cancer cells at 1x10E-6M (control = 7.7+/-0.8); assay type: functional; in short: as §3
# [25] = target: T1, Estrogen receptor (Mus musculus); test: Anti-uterotrophic effect in hormone-dependent transplant MXT bearing mice as relative uterine weight in treated and control mice at 12.4 mg (control=100+/-30); assay type: functional
# Mus musculus [26] = species on record: Mus musculus; test: Relative tumor weight in treated compared to control mice bearing hormone-dependent transplanted MXT mammary tumors at 6.2 mg; assay type: functional
# [27] = target: T1, Estrogen receptor (Mus musculus); test: Uterotrophic effect in mice as relative uterine weight(mg) at 150 ug (control = 12.4+/-3.7); assay type: functional, tissue-based; in short: as §5
# MCF7 [28] = test: Effect on Estrogen receptor positive MCF-7 human breast cancer cell proliferation at 5x10E-6M (control = 22.3+/-3.3); assay type: functional; in short: as §4
# Mus musculus [29] = species on record: Mus musculus; test: Anti-tumor activity in hormone-dependent transplant MXT mammary tumor bearing mice at 6.2 mg (control=534+/-652); assay type: functional
# [30] = target: T1, Estrogen receptor (Mus musculus); test: Anti-uterotrophic effect in hormone-dependent transplant MXT bearing mice as relative uterine weight in treated and control mice at 6.2 mg (control=100+/-30); assay type: functional
# MCF7 [31] = test: Effect on [3H]thymidine incorporation into estrogen receptor positive MCF-7 human breast cancer cells at 5*10e-6 M (control = 10.6+/-1.9); assay type: functional; in short: as §2
# MCF7 [32] = test: Effect on [3H]thymidine incorporation into estrogen receptor positive MCF-7 human breast cancer cells at 1*10^-6 M (control = 10.6+/-1.9); assay type: functional; in short: as §3
# MCF7 [33] = test: Effect on Estrogen receptor positive MCF-7 human breast cancer cell proliferation at 5x10E-6M (control = 25.4+/-3.1); assay type: functional; in short: as §4
# [34] = target: T1, Estrogen receptor (Mus musculus); test: Uterotrophic effect in mice as relative uterine weight(mg) at 15 ug (control = […]+/-1.7); assay type: functional, tissue-based
# MCF7 [35] = test: Effect on Estrogen receptor positive MCF-7 human breast cancer cell proliferation at 1x10E-6M (control = 25.4+/-3.1); assay type: functional; in short: as §4
# [36] = target: T1, Estrogen receptor (Mus musculus); test: Uterotrophic effect in mice as relative uterine weight(mg) at 150 ug (control = […]+/-1.7); assay type: functional, tissue-based
# T1 sequence (O08537 whole entry, looked up): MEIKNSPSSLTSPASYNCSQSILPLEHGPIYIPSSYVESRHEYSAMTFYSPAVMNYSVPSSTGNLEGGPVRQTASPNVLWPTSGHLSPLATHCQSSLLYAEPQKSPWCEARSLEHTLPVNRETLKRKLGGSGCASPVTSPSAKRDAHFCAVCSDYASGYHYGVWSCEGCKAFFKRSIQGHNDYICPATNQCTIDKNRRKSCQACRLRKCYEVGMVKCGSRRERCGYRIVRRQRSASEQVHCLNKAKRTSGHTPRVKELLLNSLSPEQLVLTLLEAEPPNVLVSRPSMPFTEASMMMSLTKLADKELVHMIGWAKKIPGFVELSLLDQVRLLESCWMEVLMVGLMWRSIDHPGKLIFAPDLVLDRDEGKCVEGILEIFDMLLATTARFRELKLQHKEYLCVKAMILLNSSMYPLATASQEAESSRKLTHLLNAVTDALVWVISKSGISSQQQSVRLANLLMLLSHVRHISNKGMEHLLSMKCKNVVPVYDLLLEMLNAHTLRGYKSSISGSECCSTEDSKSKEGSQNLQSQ
# T1 sequence (P19785 whole entry, looked up): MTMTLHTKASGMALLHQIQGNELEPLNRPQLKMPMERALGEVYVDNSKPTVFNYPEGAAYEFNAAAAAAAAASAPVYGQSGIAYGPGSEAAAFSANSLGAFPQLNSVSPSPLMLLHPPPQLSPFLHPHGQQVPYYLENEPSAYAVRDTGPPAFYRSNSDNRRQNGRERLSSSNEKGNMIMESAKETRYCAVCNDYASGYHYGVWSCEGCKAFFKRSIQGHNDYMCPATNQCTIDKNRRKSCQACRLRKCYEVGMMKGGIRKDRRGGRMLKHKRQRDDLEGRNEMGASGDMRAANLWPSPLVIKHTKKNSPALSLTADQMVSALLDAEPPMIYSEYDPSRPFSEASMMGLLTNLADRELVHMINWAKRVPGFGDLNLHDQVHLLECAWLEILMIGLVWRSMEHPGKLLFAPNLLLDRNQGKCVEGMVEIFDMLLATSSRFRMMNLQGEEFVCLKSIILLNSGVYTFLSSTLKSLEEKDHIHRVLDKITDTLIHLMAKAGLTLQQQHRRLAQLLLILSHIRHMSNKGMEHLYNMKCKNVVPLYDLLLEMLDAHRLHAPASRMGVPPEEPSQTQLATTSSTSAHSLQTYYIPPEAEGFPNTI
smiles,measurement,setting,value
Cc1c(-c2ccc(O)cc2)n(CCCCCCCNCc2ccccn2)c2ccc(O)cc12,Relative uterus weight,[1],29.4 mg
same,T/C,MCF7 [2],5%
same,Activity,MCF7 [3],11300
same,Cell no/dish,MCF7 [4],369000
same,Activity,MCF7 [5],2200
same,Relative uterus weight,[6],19 mg
same,T/C,MCF7 [7],27%
same,Cell no/dish,MCF7 [8],264000
same,inhibition,[9],48%
same,Relative uterus weight,[10],15.2 mg
same,[3H] thymidinecpm/dish,MCF7 [11],14500
same,Relative uterus weight,[12],41.9 mg
same,T/C,MCF7 [13],34%
same,inhibition,[14],11%
same,T/C,MCF7 [15],23%
same,Cell no/dish,MCF7 [16],146000
same,T/C,MCF7 [17],41%
same,T/C,MCF7 [18],58%
Cc1c(-c2ccc(O)cc2)n(CCCCCCNCc2ccccn2)c2ccc(O)cc12,Relative uterus weight,[1],36.9 mg
same,T/C,MCF7 [2],5%
same,Tumor weight,Mus musculus [19],169 mg
same,Relative uterus weight,[20],27.9 mg
same,T/C,Mus musculus [21],31%
same,Activity,MCF7 [22],400
same,Cell no/dish,MCF7 [23],106000
same,T/C,MCF7 [7],13%
same,inhibition,[9],31%
same,Relative uterus weight,[12],46.6 mg
same,Activity,MCF7 [24],1000
same,T/C,[25],137%
same,T/C,Mus musculus [26],71%
same,Relative uterus weight,[27],24.9 mg
same,Cell no/dish,MCF7 [28],52000
same,T/C,MCF7 [15],23%
same,Tumor weight,Mus musculus [29],378 mg
same,T/C,[30],119%
same,T/C,MCF7 [17],48%
CCC(NCCCCCCn1c(-c2ccc(O)cc2)c(C)c2cc(O)ccc21)c1ccccn1 (stereo unspecified),Relative uterus weight,[1],30.5 mg
same,T/C,MCF7 [2],79%
same,Activity,MCF7 [31],8400
same,Activity,MCF7 [32],10500
same,T/C,MCF7 [7],99%
same,Cell no/dish,MCF7 [33],137000
same,inhibition,[9],51%
same,Relative uterus weight,[12],32.8 mg
same,Relative uterus weight,[34],14.7 mg
same,Cell no/dish,MCF7 [35],195000
same,inhibition,[14],42%
same,Relative uterus weight,[36],26 mg
same,T/C,MCF7 [15],54%
same,T/C,MCF7 [17],77%
